Screens deposited in PubChem BioAssay by several laboratories.
Rows were chosen to be rich in hits. Some 3.1% of all compounds tested hit in one or more screens of this group.
HSP90 inh – HSP90 refolding inhibition in rabbit reticulocyte lysate; luciferase refolding luminescence, 3 h; inhibition, % at 5.6 µM; actives 0.91% (n = 290,000); AID 1789;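 active = inhibition above the screen-wide mean plus 3 SD, computed separately per campaign, cut at about 16% in these data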;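 also: 0% = DMSO wells and 100% = 60 µM geldanamycin wells; inhibitors lower the luminescence because luciferase stays unfolded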
TbHK1 inh – T. brucei hexokinase 1 inhibition; recombinant TbHK1, G6PDH-coupled NADH A340; inhibition, % at 10 µM; actives 0.11% (n = 220,000);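 active = inhibition of 50% or more in the single-dose primary screen; inactive = inhibition below 50%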
HSF-1 act – increases HSF-1 driven luciferase reporter signal; NIH3T3-HGL HSF-1 luciferase reporter, MG132, 8 h; 100% = twice DMSO control signal; activation, % at 9 µM; actives 1.7% (n = 300,000); AID 504408;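 active = mean replicate activation of at least 50% with a set share of replicates each reaching 50%; inconclusive = only one of those two conditions met; inactive = mean below 50% and too few replicates reaching it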;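 also: 0% = median of the neutral control wells and 100% = twice that signal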
HKDC1 inh – inhibitors of human hexokinase HKDC1 | Q2TB90 | recombinant HKDC1, G6PDH/diaphorase resazurin coupled fluorescence | inhibition, % at 20 µM | actives 0.16% (n = 340,000);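 active = inhibition above about 35% when tested at 20 µM, limit read from the data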;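 also: plate controls were DMSO wells with enzyme for no effect and DMSO wells lacking enzyme for full effect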
Target sequence (Q2TB90 whole entry, looked up): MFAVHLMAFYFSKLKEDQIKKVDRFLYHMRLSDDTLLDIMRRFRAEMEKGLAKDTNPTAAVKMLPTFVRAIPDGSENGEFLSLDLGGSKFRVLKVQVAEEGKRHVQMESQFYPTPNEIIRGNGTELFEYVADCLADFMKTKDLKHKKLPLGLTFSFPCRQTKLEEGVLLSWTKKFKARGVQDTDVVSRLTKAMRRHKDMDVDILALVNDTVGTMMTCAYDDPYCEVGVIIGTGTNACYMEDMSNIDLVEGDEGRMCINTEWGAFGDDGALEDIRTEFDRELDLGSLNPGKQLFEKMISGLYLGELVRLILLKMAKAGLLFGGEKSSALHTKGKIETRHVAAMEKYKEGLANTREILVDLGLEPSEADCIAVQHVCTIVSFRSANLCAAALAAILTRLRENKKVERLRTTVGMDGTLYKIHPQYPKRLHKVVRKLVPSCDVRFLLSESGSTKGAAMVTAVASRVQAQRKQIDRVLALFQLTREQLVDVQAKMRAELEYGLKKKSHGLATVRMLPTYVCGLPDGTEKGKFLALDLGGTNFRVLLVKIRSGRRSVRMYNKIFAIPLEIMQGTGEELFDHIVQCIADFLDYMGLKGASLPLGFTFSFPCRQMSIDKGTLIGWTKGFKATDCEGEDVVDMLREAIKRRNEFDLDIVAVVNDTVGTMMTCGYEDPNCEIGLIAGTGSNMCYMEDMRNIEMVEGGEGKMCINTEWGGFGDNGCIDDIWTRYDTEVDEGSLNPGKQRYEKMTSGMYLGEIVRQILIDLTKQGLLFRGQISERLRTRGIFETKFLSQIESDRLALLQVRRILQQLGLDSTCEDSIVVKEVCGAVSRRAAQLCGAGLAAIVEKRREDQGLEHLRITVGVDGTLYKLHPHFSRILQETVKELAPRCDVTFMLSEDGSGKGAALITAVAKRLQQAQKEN
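Material: recombinant HKDC1 hexokinase; Amount: HKDC1 at 5 µg/mL; Medium: Tris pH 8.0 buffer with MgCl2, Tween-20, BSA, BME; Schedule: 90 min reaction incubation at room temperature, dark; Technique: coupled resazurin fluorescence, excitation 525 nm, emission 613 nm.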
Hsp70 act – switches on Hsp70 transcription; HeLa Hsp70 promoter luciferase reporter, luminescence; scaled: vehicle 0, proteasome-inhibitor control 100%; activation, % at 10 µM; actives 0.04% (n = 200,000); AID 1203;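 active = activation above the mean across all tested compounds plus 3 SD, cutoff set per campaign, cut at about 5.5% in these data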;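 also: 100% = MG132 at 30 µM as the positive control and 0% = DMSO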
HSF1 inh – HSF1 inhibition; NIH3T3-HGL HSE-luciferase, MG132-induced, luminescence 8 h; hits give low values; activity change, negative = inhibition, % at 7.5 µM (by protocol); actives 0.77% (n = 300,000); AID 2098;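 active = more than half of replicate wells show activity change below -50%, luminescence cut by over half; inconclusive = some wells, but at most half, below -50%; inactive = no replicate well below -50%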;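 also: luciferase reports HSF-1 transcriptional activity via heat shock element; 0% = median of DMSO wells and -100% = zero luminescence signal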
Active calls of the source: *; ? = inconclusive; . = no result shown.

SMILES	HSP90 inh	TbHK1 inh	HSF-1 act	HKDC1 inh	Hsp70 act	HSF1 inh
Cc1cc(NC(=O)Nc2cc(C)nn2-c2ccccc2)n(-c2ccccc2)n1	-0.6	2.5	5.2	-4.7	-0.2	-6.0
Cc1ccc(NC(=O)c2ccc(NS(=O)(=O)c3ccc4[nH]c(=O)[nH]c4c3)cc2)nc1	.	.	11.4	-2.8	.	-3.0
Cc1ccc(OCc2nc(-c3cccs3)no2)c([N+](=O)[O-])c1	7.1	-0.2	103.9*	4.1	0.1	54.6
COc1cc2ccccc2cc1C(=O)Nc1ccccc1N1CCCC1	.	.	-19.9	0.3	.	5.1
COc1ccc(N(CC(=O)N2CCN(C)CC2)S(=O)(=O)c2ccccc2)cc1	3.8	.	1.9	1.8	.	-11.1
CCC(C)(C)C1CCC2(CC1)NC(=O)N(CC(=O)N1CCN(C(=O)c3ccco3)CC1)C2=O (centres undefined)	.	.	.	-5.1	.	.
COCCn1c(N)c(N(Cc2ccccc2)C(=O)c2ccc(C#N)cc2)c(=O)[nH]c1=O	-2.6	-3.9	55.3*	-5.9	-0.2	12.8
COC(=O)CCC(=O)OC1(C)C(=O)C2=CN(Cc3ccco3)C(c3ccc(OC)cc3)=CC2=C(Br)C1=O (centres undefined)	.	.	16.2	.	.	7.7
O=C(NCc1ccccc1Cl)C1CCN(S(=O)(=O)N2CCCC2)CC1	0.7	.	-74.8	-4.3	.	-68.7*
C=CCOc1ccc(-c2nc3c(c(=O)[nH]c(=O)n3Cc3ccccc3)n2CCCOC)cc1	1.4	.	63.4*	-2.7	.	18.9
CC1CCN(c2nc3ccc(C(=O)N4CCN(Cc5ccc6c(c5)OCO6)CC4)cc3s2)CC1	57.6*	-19.2	-56.1	5.2	-0.2	-44.9
Cc1ccc(-c2cn(S(=O)(=O)c3ccc(C)cc3)nc2N)cc1	-4.3	2.4	69.7*	3.2	-0.2	26.0
Cc1cc(C)nc(-n2nc(C)c(Sc3ccc(F)cc3)c2N)n1	-3.6	-2.8	62.2*	-9.1	0.3	30.7
COc1ccc(NC(=O)/C(C#N)=C/c2ccc(-c3ccccc3C(=O)O)o2)cc1	2.1	.	25.2	1.5	.	4.2
CCOC(=O)C1=C(C)NC(=O)NC1c1ccsc1 (centres undefined)	-3.9	-0.7	17.5	-8.1	0.2	2.8
CC1=NN(c2ccc(C)cc2)C(=O)/C1=C\C=C\c1ccccc1	0.5	0.4	14.3	17.3	-0.3	7.0
COc1ccc(C(=O)c2sc(Nc3ccccc3)nc2N)cc1	-3.8	.	-0.9	4.4	.	10.5
CCN(CC)CCOC(=O)c1ccc(N)cc1	-4.8	.	-80.5	-6.5	.	-78.3*
Cc1csc(SCc2nnc(-c3ccc(Cl)cc3)o2)n1	-0.5	-1.8	58.9*	-0.1	0.5	26.6
O=C(CCCn1c(=O)[nH]c2cc(Cl)ccc2c1=O)NCC1CCCO1 (centres undefined)	3.4	-5.3	-30.8	-5.9	-0.4	-18.0
CN(C)Cc1c(C(=O)N/N=C/c2ccc(OCc3c(F)cccc3Cl)cc2)nnn1-c1nonc1N	6.5	.	108.5*	-1.7	.	55.2
Cc1cc(C)n(CCCNC(=O)C2CC(=O)N(Cc3ccccc3)C2)n1 (centres undefined)	.	.	4.4	1.1	.	0.7
O=C(C#Cc1ccccc1)Nc1cccc(F)c1	-1.6	.	81.6*	3.2	.	44.4
Clc1ccc(-c2cc(-c3ccccc3)on2)cc1	.	.	.	-6.9	.	.
CC(C)NS(=O)(=O)c1ccc(NC(=O)Cc2ccsc2)cc1	-4.6	.	7.4	-4.0	.	7.0
SMILES	HSP90 inh	TbHK1 inh	HSF-1 act	HKDC1 inh	Hsp70 act	HSF1 inh
COc1ccc(/C=N/NC(=O)c2cccnc2)c(C(=O)O)c1OC	-0.9	-42.8	72.6*	-7.6	.	29.2
CCc1ccc(OCC(=O)Nc2nnc(C3CCCC3)s2)cc1	-7.7	.	4.6	4.2	.	11.3
Cc1ccc(S(=O)(=O)NC2c3cccc4cccc(c34)C2Sc2nncn2C)cc1 (centres undefined)	-1.2	-0.7	66.8*	-13.8	-0.1	18.9
c1ccc(OCCSc2nnnn2-c2ccccc2)cc1	4.3	3.2	69.4*	6.8	-0.1	45.8
COc1cc(C)c(S(=O)(=O)N2CCN=C2c2ccccc2)cc1C	-4.1	15.3	56.1*	8.2	-0.5	10.3
CCOc1ccc(OCc2ccc(C(=O)NCc3cccnc3)o2)cc1	10.6	-3.1	8.4	0.5	-0.1	-8.3
